Most compounds without a hit are left out; they make up all but 3.5% or so of the library.
MrgX1 ag = agonists of human MrgX1 receptor, primary screen, HEK293 cells, Fluo-4 calcium flux; AID 588627, 2011; 310,000 compounds, 0.44% hits; B-score at 10 µM; Fluo-4 calcium fluorescence, agonist mode; stronger effect = higher value; Mas-related G-protein coupled receptor member X1 (Homo sapiens), Q96LB2;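 active = calcium response B-score plate-corrected fluorescence ratio at least 3 library SD, with starting fluorescence B-score inside 5 SD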
Target sequence (Q96LB2 whole entry, looked up): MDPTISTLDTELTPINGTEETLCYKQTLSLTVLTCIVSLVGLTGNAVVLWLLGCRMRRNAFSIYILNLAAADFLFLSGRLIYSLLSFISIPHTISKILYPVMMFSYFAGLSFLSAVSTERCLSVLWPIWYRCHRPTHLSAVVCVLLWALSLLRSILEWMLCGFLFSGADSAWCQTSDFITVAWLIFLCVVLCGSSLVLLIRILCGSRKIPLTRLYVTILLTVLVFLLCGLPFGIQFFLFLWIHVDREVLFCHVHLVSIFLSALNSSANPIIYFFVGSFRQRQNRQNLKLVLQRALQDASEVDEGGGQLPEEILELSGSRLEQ
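Test system: HEK293 cells stably expressing human MrgX1 receptor; Input: fifteen thousand cells per well; Dosing: compound delivered in addition one of three; Schedule: overnight seeding, then 1 h dark dye loading; Technique: Fluo-4 NW calcium fluorescence; Measure: B-scored fluorescence response ratio; Controls: positive and negative controls per plate.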
RGS4 inh = RGS4 inhibitors, primary screen, cell-based, HEK293 M3R inducible RGS4, calcium flux; Regulator of G-protein signaling 4 (Homo sapiens), P49798; Fluo-4 calcium flux; stronger effect = higher value; triggered by carbachol at its EC20; B-score at 10 µM; 310,000 compounds, 0.45% hits; AID 463165, 2010;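 active = B-score, a plate-corrected calcium signal, over three deviations above library mean, with baseline fluorescence within five deviations of library mean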;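 note: RGS4 expression induced by doxycycline in cells with stable M3 receptor; B-score is computed from the integrated fluorescence ratio over baseline after carbachol; higher B-score means a larger calcium signal and so more RGS4 inhibition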
Target sequence (P49798 whole entry, looked up): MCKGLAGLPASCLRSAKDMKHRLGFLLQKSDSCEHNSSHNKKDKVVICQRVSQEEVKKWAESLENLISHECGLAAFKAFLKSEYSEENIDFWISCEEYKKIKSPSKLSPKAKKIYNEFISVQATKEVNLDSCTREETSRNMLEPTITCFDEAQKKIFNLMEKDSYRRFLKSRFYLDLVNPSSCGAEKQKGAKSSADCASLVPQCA
RGS4 act = RGS4 potentiators or activators, primary screen, cell-based, HEK293 M3R inducible RGS4, calcium flux; carbachol calcium flux Fluo4; stronger effect = lower value; B-score at 10 µM; 310,000 compounds, 0.92% hits;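 active = B-score of the integrated calcium signal more than 4 SD below the library mean, with starting fluorescence not abnormally high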;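 note: negative B-score means reduced calcium response which marks RGS4 activation or potentiation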
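Detection: kinetic calcium fluorescence imaging with Fluo4-AM dye, 2 µM / Material: HEK293 cells with stable M3R and inducible RGS4 / Schedule: recording 10 s baseline at 1 Hz, 100 s post-agonist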
MrgX1 antag = antagonists of human MrgX1 receptor, primary screen, HEK293 cells, Fluo-4 calcium flux | AID 588676, 2011 | Mas-related G-protein coupled receptor member X1 (Homo sapiens), Q96LB2 | 310,000 compounds, 1.3% hits | B-score at 10 µM | BAM8-22 antagonism; stronger effect = lower value;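 active = calcium-response B-score plate-corrected more than 3 library SD below zero, starting fluorescence within 5 deviations, no agonist response on first addition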;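 note: peak minus trough fluorescence over baseline after final BAM8-22 challenge near maximal dose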
MrgX1 PAM = positive allosteric modulators of MrgX1, primary screen, HEK293 cells, Fluo-4 calcium flux. Mas-related G-protein coupled receptor member X1 (Homo sapiens), Q96LB2. FDSS; stronger effect = higher value. B-score at 10 µM. 310,000 compounds, 0.63% hits. AID 588675, 2011;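 active = plate-corrected calcium response at least 3 library SD above typical, normal starting fluorescence, not activating the receptor alone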;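 note: compound read alongside a low EC10 to EC30 dose of BAM8-22 agonist; peak minus trough fluorescence over baseline measured at the second addition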
RGS4 block valid = enhanced carbachol calcium response, M3R/RGS4 cells, RGS4 inhibitor project, cell-based, validation screen, HEK293 M3R/RGS4, calcium flux | shares compounds with RGS4 inh | carbachol calcium Fluo-4 fluorescence; carbachol added at its EC20; 0 = buffer wells, 100 = carbachol control | calcium response, % at 10 µM | 1,700 compounds, 65% hits | AID 492999, 2010;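 active = duplicate-averaged calcium response above the buffer-only control mean plus 5 SD of those controls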;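 note: integrated fluorescence ratio F max minus min over baseline F0; higher response in RGS4-induced cells means RGS4 inhibition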
M3R Ca ctr = carbachol calcium response in non-induced M3R cells, confirmation, counter-screen for RGS4 inhibitor project, cell-based, HEK293 M3R. shares compounds with RGS4 inh. carbachol calcium Fluo-4; submaximal (EC20) carbachol stimulus; buffer wells 0%, carbachol control wells 100%. activity (percent), % at 10 µM. 1,900 compounds, 20% hits. AID 493000, 2010; call rule not given here;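 note: RGS4 induction absent so cells express M3R without RGS4; higher means more calcium signal and flags a non-specific hit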
RGS4 inh ctr2 = signal in non-induced cells without carbachol, RGS4 inhibitor counter-screen; calcium response (agonist-mode artifact), % at 10 µM; HEK293 M3R/RGS4 non-induced, Fluo-4 calcium, no carbachol; normalised: buffer wells 0%, carbachol wells 100%; AID 493001; shares compounds with RGS4 inh; 1,900 compounds, 22% hits;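 active = duplicate-averaged calcium rise in uninduced cells above buffer wells' mean plus 5 SD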
An asterisk follows results filed as active; i = inactive; · = no result shown.

SMILES	MrgX1 ag	RGS4 inh	RGS4 act	MrgX1 antag	MrgX1 PAM	RGS4 block valid	M3R Ca ctr	RGS4 inh ctr2
O=C(CN1C(=O)NC2(CCCCC2)C1=O)Oc1ccc2c(C(F)(F)F)cc(=O)oc2c1	i	i	i	i	i	·	·	·
COc1nc(N)nc(NC(=O)c2cccs2)c1N=O	i	8.1*	i	i	i	16%*	i	i
COc1cc2c(cc1OC)-c1cc(Nc3ccc(C)cc3)nc(=O)n1CC2	i	i	i	i	i	·	i	i
CCOc1cc(C(=O)N/N=C/C2CC=CCC2)cc(OCC)c1OCC (stereo not given)	i	i	i	i	i	·	·	·
O=Cc1ccc(-n2nncc2-c2ccc([N+](=O)[O-])cc2)cc1	i	7.4*	i	i	i	42%*	66%*	i
Cc1nn2c(NCc3ccccn3)c3c(nc2c1-c1ccccc1)CCC3	i	i	i	i	i	·	·	·
C/C(=N/NC(=O)CNc1ccc(C)cc1)c1ccc(Cl)cc1	i	5.5*	i	i	i	7.0%*	i	i
O=C(CCN1CCN(C/C=C/c2ccccc2)CC1)Nc1ccccc1	i	i	i	i	i	·	·	·
COc1cc(/C=C2\S/C(=N/S(=O)(=O)Cc3ccccc3)NC2=O)c([N+](=O)[O-])cc1OC	i	i	i	i	i	i	i	i
O=C(COC(=O)CNS(=O)(=O)c1ccc(F)c(F)c1F)Nc1ccc(OC(F)F)cc1	i	i	i	i	i	·	·	·
COc1ccccc1NC(=O)c1cc(S(=O)(=O)N2CCCC2)cn1C	i	i	i	i	i	·	·	·
C/C(=N\N=C1\NC(=O)C(CC(=O)Nc2ccc(C)c(Cl)c2)S1)C(C)(C)C (stereo not given)	i	7.5*	i	i	i	70%*	i	i
Nc1nc(Nc2ccccc2)nc(C(F)(F)F)n1	i	i	i	i	i	·	·	·
COc1ccccc1NC(=O)c1cc2ccc(O)cc2o/c1=N\O	i	i	i	i	i	i	i	i
Nc1ccc(CCNc2ncnc3c2ncn3[C@@H]2O[C@H](CO)[C@@H](O)[C@H]2O)cc1	i	i	i	i	i	·	i	i
CCOC(=O)[C@@H]1[C@H]2COc3ccc(Br)cc3[C@H]2N2C(=O)N(c3cccc(Cl)c3)C(=O)[C@]12C	i	i	i	i	i	i	i	i
CC(C)(C)NC(=O)C1CCN(C(=O)c2ccco2)CC1	i	i	i	i	i	·	·	·
COc1cccc(N2CCC(N3CCN(C)C(CCO)C3)CC2)c1 (stereo not given)	i	i	i	i	i	·	·	·
COc1ccc(CC(=O)NNS(=O)(=O)c2ccc([N+](=O)[O-])cc2)cc1OC	i	i	i	i	i	·	·	·
COc1cccc(C(=O)NNC(=O)C(=O)Nc2cccc3ccccc23)c1	i	i	i	i	i	·	·	·
O=c1[nH]c2cc3c(cc2cc1CN(Cc1cccnc1)Cc1nnnn1Cc1ccco1)OCCO3	i	i	i	i	i	i	i	i
CCN(CC(=O)Nc1cc(Cl)ccc1OC)CC(=O)NC1CCS(=O)(=O)C1 (stereo not given)	i	i	i	i	i	·	·	·
OC(CNCC(c1ccc(Cl)cc1Cl)c1c[nH]c2ccccc12)c1ccccc1 (stereo not given)	i	4.9*	i	i	i	17%*	i	14%*
CCOC(=O)CNC(=O)c1ccc(SCC)cc1	i	i	i	i	i	·	·	·
Cc1cc(NS(=O)(=O)c2ccc(Nc3nc(-c4ccc(C)c(C)c4)cs3)cc2)no1	i	i	i	i	i	i	34%*	i
SMILES	MrgX1 ag	RGS4 inh	RGS4 act	MrgX1 antag	MrgX1 PAM	RGS4 block valid	M3R Ca ctr	RGS4 inh ctr2
O=C1Nc2ccccc2/C1=C/C(=O)c1cccs1	i	7.1*	i	i	i	14%*	i	i
CCOC(=O)c1c(C)[nH]c(C(=O)CN2C(=O)NC(C)(c3ccc4ccccc4c3)C2=O)c1C (stereo not given)	i	5.7*	i	i	i	9.0%*	i	i
CCc1nnc(NC(=O)c2cc(C)nc3ccccc23)s1	i	i	i	i	i	·	·	·
Cc1cccnc1NC(=O)C1c2ccccc2Oc2ccccc21	i	8.2*	i	i	i	10%*	i	i
O=C1NC2=C(C(=O)CCC2)C(c2cccc([N+](=O)[O-])c2)N1 (stereo not given)	·	i	i	·	·	·	·	·
O=C(NCCCn1ccnc1)/C(=C\c1ccccc1Cl)NC(=O)c1ccccc1	i	i	i	i	i	·	·	·
COc1cc(/C=C2/S/C(=N/S(=O)(=O)c3ccccc3)NC2=O)c([N+](=O)[O-])cc1OC	i	5.9*	i	i	i	38%*	50%*	i
CC(=O)OCCSc1c(-c2ccccc2)c2cc(Cl)ccc2[nH]c1=O	i	4.8*	i	i	i	14%*	i	i
COc1ccc(-c2cc(C(F)(F)F)c(C#N)c(SCC(=O)O)n2)cc1OC	i	i	i	i	i	·	·	·
CCN1CC=C2C(C#N)=C(N)C(C#N)(C#N)[C@H](c3cccc(OC)c3OC)[C@H]2C1	i	i	i	i	i	·	·	·
c1ccc(-c2nnsc2-c2ccccc2)cc1	i	i	i	i	i	·	·	·
CCc1nnc(NC(=O)Cc2ccc(OCc3c(C)noc3C)cc2)s1	i	i	i	i	i	·	·	·
Cc1ccc(N(C)C(=O)c2cnn(-c3ccccc3)c2C)c(C)c1	i	i	i	i	i	·	·	·
CC(=O)NC(c1cccc([N+](=O)[O-])c1)c1c(OC(C)=O)ccc2ccccc12 (stereo not given)	i	i	i	i	i	·	·	·
